# ChEMBL document CHEMBL1142590, “Triterpenoid saponins from the roots of Pulsatilla koreana” (2005)
# Test system: A549
# Test: Cytotoxicity against human A549 cells after 48 hrs by SRB assay
# Format: functional
# Settings: A549, 48 h, read-out: ED50 (the source's name)
# Outline: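 A-549 human lung carcinoma cells grown adherent in RPMI-1640 with 5% heat-inactivated FBS, 37 °C, 5% CO2, humidified. Cells seeded in 96-well plates, preincubated 24 h, then exposed to compounds for 48 h. Fixed with cold 10% TCA, stained with 0.4% SRB in 1% acetic acid, OD read at 540 nm. ED50 = 50% growth inhibition; doxorubicin positive control.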
row,SMILES,EC50
1,C[C@@H]1O[C@@H](O[C@H]2[C@H](O[C@H]3CC[C@@]4(C)[C@@H](CC[C@]5(C)[C@@H]4CC=C4[C@H]6CC(C)(C)CC[C@]6(C(=O)O)CC[C@]45C)[C@]3(C)CO)OC[C@H](O)[C@@H]2O)[C@H](O)[C@H](O[C@@H]2O[C@H](CO)[C@@H](O[C@@H]3O[C@H](CO)[C@@H](O)[C@H](O)[C@H]3O)[C@H](O)[C@H]2O)[C@H]1O,> 10 µg/mL
2,C[C@@H]1O[C@@H](O[C@H]2[C@H](O[C@H]3CC[C@]4(C)[C@H]5CC=C6[C@H]7CC(C)(C)CC[C@]7(C(=O)O)CC[C@@]6(C)[C@]5(C)CC[C@H]4C3(C)C)OC[C@H](O[C@@H]3O[C@H](CO)[C@@H](O)[C@H](O)[C@H]3O)[C@@H]2O)[C@H](O)[C@H](O)[C@H]1O,2.6 µg/mL
3,C=C(C)[C@@H]1CC[C@]2(C(=O)O)CC[C@]3(C)[C@H](CC[C@@H]4[C@@]5(C)CC[C@H](O[C@@H]6OC[C@H](O[C@@H]7O[C@H](CO)[C@@H](O)[C@H](O)[C@H]7O)[C@H](O)[C@H]6O[C@@H]6O[C@@H](C)[C@H](O)[C@@H](O)[C@H]6O)C(C)(C)[C@@H]5CC[C@]43C)[C@@H]12,> 10 µg/mL
4,C=C(C)[C@@H]1CC[C@]2(C(=O)O)CC[C@]3(C)[C@H](CC[C@@H]4[C@@]5(C)CC[C@H](O[C@@H]6OC[C@H](O[C@@H]7O[C@H](CO)[C@@H](O)[C@H](O)[C@H]7O)[C@H](O)[C@H]6O)[C@@](C)(CO)[C@@H]5CC[C@]43C)[C@@H]12,> 10 µg/mL
5,C=C(C)[C@@H]1CC[C@]2(C(=O)O)CC[C@]3(C)[C@H](CC[C@@H]4[C@@]5(C)CC[C@H](O[C@@H]6OC[C@H](O[C@@H]7O[C@H](CO)[C@@H](O)[C@H](O)[C@H]7O)[C@H](O)[C@H]6O[C@@H]6O[C@@H](C)[C@H](O)[C@@H](O)[C@H]6O)[C@@](C)(CO)[C@@H]5CC[C@]43C)[C@@H]12,> 10 µg/mL
6,C=C(C)[C@@H]1CC[C@]2(C(=O)O)CC[C@]3(C)[C@H](CC[C@@H]4[C@@]5(C)CC[C@H](O[C@@H]6OC[C@H](O)[C@H](O)[C@H]6O[C@@H]6O[C@@H](C)[C@H](O)[C@@H](O[C@@H]7O[C@H](CO)[C@@H](O)[C@H](O)[C@H]7O)[C@H]6O)[C@@](C)(CO)[C@@H]5CC[C@]43C)[C@@H]12,> 10 µg/mL
7,C=C(C)[C@@H]1CC[C@]2(C(=O)O)CC[C@]3(C)[C@H](CC[C@@H]4[C@@]5(C)CC[C@H](O[C@@H]6OC[C@H](O)[C@H](O)[C@H]6O[C@@H]6O[C@@H](C)[C@H](O)[C@@H](O[C@@H]7O[C@H](CO)[C@@H](O)[C@H](O)[C@H]7O)[C@H]6O)C(C)(C)[C@@H]5CC[C@]43C)[C@@H]12,> 10 µg/mL
8,C[C@@H]1O[C@@H](O[C@H]2[C@H](O[C@H]3CC[C@@]4(C)[C@@H](CC[C@]5(C)[C@@H]4CC=C4[C@H]6CC(C)(C)CC[C@]6(C(=O)O)CC[C@]45C)[C@]3(C)CO)OC[C@H](O)[C@@H]2O)[C@H](O)[C@H](O)[C@H]1O,9.6 µg/mL
9,COc1cccc2c1C(=O)c1c(O)c3c(c(O)c1C2=O)C[C@@](O)(C(=O)CO)C[C@@H]3O[C@H]1C[C@H](N)[C@H](O)[C@H](C)O1 [DOXORUBICIN],0.02 µg/mL
